# Bioassay records as filed in PubChem BioAssay.
# The list is not random: actives were taken first. Their share in the collection is about 2.4%.
# Mdm2 ligase inh: inhibitors of human Mdm2 E3 ubiquitin ligase | Q00987 | cell-based MDM2 ubiquitination luciferase reporter, 2 h; 0 = plate control, 100 = twice control, blank-subtracted | signal enhancement, % at 5 µM | 0.11% of 210,000 active | AID 1230;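 active means signal enhancement of 30% or more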;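 further: luminescence tracks abundance of the self-degrading MDM2-luciferase fusion protein; higher signal means inhibition of MDM2 E3 ligase activity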
# Target sequence (Q00987 whole entry, looked up, the tested form may be a part): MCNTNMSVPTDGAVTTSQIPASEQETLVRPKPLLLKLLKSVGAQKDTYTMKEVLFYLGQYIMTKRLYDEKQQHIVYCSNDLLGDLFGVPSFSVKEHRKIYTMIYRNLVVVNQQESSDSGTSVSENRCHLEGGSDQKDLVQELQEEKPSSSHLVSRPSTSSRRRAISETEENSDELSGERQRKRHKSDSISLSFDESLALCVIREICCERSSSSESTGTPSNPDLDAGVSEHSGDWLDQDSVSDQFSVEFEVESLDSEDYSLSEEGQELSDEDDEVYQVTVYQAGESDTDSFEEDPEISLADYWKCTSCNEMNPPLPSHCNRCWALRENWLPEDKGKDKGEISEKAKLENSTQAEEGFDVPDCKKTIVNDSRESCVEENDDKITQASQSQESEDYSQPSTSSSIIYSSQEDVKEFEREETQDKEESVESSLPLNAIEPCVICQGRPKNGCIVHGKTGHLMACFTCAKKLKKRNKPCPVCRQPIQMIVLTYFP
#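 System: stable MDM2–luciferase fusion reporter cells / Input: 2000 cells seeded into each well / Schedule: 4 h settle plus 2 h compound, 37 °C / Compound: single-point 5 µM / Buffer or medium: cells held in DMEM / Benchmarks: control and blank well means / Evaluation: percent signal gain over controls, blank-subtracted / Measured by: luciferase luminescence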
# Dynein transport: dynein cargo transport inhibition; 3617.4 mouse cells, GR-EGFP nuclear translocation imaging; test concentration mostly 20 µM; stimulated with dexamethasone, 1 µM; active compounds read low; z-score, hits read low; 0.47% of 220,000 active; AID 1381;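 active means plate z-score of nuclear minus cytoplasmic receptor signal below a set negative limit, without overly bright fluorescence or cell loss, cut at about -3.5 in these data, passing the limit was not always enough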;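 further: z-score of nuclear minus cytoplasmic ring GR-EGFP intensity difference per well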
#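 Buffer or medium: tet-free medium with charcoal-stripped serum / Also added: dexamethasone agonist, 1.0 µM final, for 30 min / Timing: induction 48 h, compound 1 h, agonist 30 min / Measured by: high-content fluorescence imaging after fixation / Read-out: nuclear-to-cytoplasmic GR-EGFP distribution per well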
# Hck Nef HTS: inhibitors of human Hck kinase activated by Nef. AID 463187. Recombinant Hck-YEEI plus Nef, Z-Lyte FRET kinase assay. inhibition, % at 20 µM. P08631. 0.68% of 220,000 active;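 active means Hck-Nef kinase inhibition above about 50%, limit read from the data; inactive means inhibition below that limit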;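 further: 0% = DMSO with Hck plus Nef and 100% = Hck alone without Nef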
# zVAD death inh: L929 zVAD cell death inhibition | L929 zVAD necroptosis rescue, ATP luminescence, 24 h; with zVAD 60 µM | viability rescue, % at 10 µM | 0.38% of 220,000 active | AID 1377;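 active means activation, scaled between plate controls, above about 75%, limit read from the data; inactive means activation under that limit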;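 further: 0% = zVAD with DMSO and 100% = DMSO alone without zVAD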
# TNF death inh: blocks TNF-alpha induced death of Jurkat FADD-/- cells; Jurkat FADD-/- TNF necroptosis rescue, ATP luminescence, 24 h; 0 = TNF only, 100 = no-TNF cells; activation (protection from cell death), % at 10 µM; 0.068% of 220,000 active;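 active means activation, meaning protection from cell death, of at least 50% relative to plate controls; inactive means activation below 50%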;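 further: necroptosis triggered by 40 ng/mL TNF-alpha added together with compound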
# Autophagy mod: modulators of autophagy; MEF GFP-LC3 puncta imaging; test concentration mostly 10 µM; calls only at 10 µM (by protocol); 0.98% of 190,000 active; AID 463193;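 active means percentage of spot-positive cells more than 3 SD above its plate mean, without a fluorescence outlier flag or 80% toxicity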;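 further: spot-positive cell cutoff set from DMSO-treated cells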
# The depositor's hits bear a star; i = inactive; u = inconclusive; x = no result given; + = active, no number.
SMILES,Mdm2 ligase inh,Dynein transport,Hck Nef HTS,zVAD death inh,TNF death inh,Autophagy mod
Cc1ccc(-n2c(SCC(=O)N/N=C/c3c(C)nn(-c4ccccc4)c3C)nc3ccccc3c2=O)cc1,-2.7,0.0754,28.0,0.1,-0.9,+
COc1ccc2[nH]c3c(N4CC(C)OC(C)C4)ncnc3c2c1 (configuration not stated),35.4*,-0.295,-1.4,0.4,0.6,i
COc1cc(C(=O)NCc2ccccc2)cc(Br)c1OC,4.4,0.0614,2.3,0.4,0.4,i
COc1ccccc1N1CCN(C(=O)c2coc(=O)c(Br)c2)CC1,-7.9,-0.91,25.9,-0.9,-1.2,x
CCOc1ccc(C(=O)N2CCN=C2SC)cc1OCC,-10.8,-0.85,2.3,-0.3,-3.4,+
Cc1cccc2nc(COc3ccc(-c4ccccc4)cc3)cn12,-8.8,0.106,16.2,-1.0,2.5,i
CCN(CC)c1ccc(/C=C/c2nc3ccccc3s2)cc1,-10.3,-9.98,-2.4,0.7,-1.8,+
CSc1nc(-c2ccco2)nn1C(=O)Cc1ccccc1,1.8,1.64,-0.7,-0.1,-1.4,+
COc1ccc(CCNC(=O)/C(=C/c2cccnc2)NC(=O)c2ccccc2)cc1OC,-11.1,-0.963,13.0,1.9,0.6,i
O=C1CCC(C(=O)Nc2ccccc2N2CCOCC2)=NN1,-6.9,-0.0429,11.0,0.2,3.6,x
CCOC(=O)CNC(=O)CSc1nccn1Cc1ccco1,-3.4,-1.18,-5.4,1.0,0.1,i
Cc1coc2c(C)c3oc(=O)c4c(c3cc12)CCC4,x,-0.0244,17.4,-0.2,0.4,i
COC(=O)c1scc2c(Oc3ccccc3)cc(C(F)(F)F)nc12,-2.7,-1.44,3.6,-0.9,-7.1,x
Cc1ccc(NC(=O)c2ccc(NCc3ccco3)c([N+](=O)[O-])c2)cc1Cl,-20.2,-1.64,4.7,1.4,2.0,+
CCN1CCN(c2ncc(C(=O)Nc3cc(Cl)ccc3OC)c3ccccc23)CC1,7.3,2.23,-5.8,1.2,-0.3,+
COc1ccccc1C(=O)CSc1ccccn1,-3.7,-0.486,4.4,-0.2,-1.2,+
Cc1cccn2c(=O)c3cc(C(=O)NCC4CCCO4)c(=N)n(CCN4CCOCC4)c3nc12 (configuration not stated),-12.9,-0.675,11.9,-1.2,1.6,i
O=C(CSc1ncnc2sc3c(c12)CCCCC3)NCc1ccco1,-35.8,0.245,-0.5,1.2,-6.7,+
CCCn1c(N2CCN(Cc3cccc(C)c3)CC2)nc2c1c(=O)[nH]c(=O)n2C,-20.3,0.848,1.2,-1.1,-4.3,i
CN(C)c1ccc(/C=C/c2ccc3ccccc3[n+]2C)cc1,-53.3,-0.584,3.9,1.9,-9.8,+
Cn1nnnc1SCC1=C(C(=O)O)N2C(=O)C(NC(=O)Cn3nc(C(F)F)cc3C3CC3)C2SC1 (configuration not stated),-8.3,0.00811,34.8,2.2,0.5,+
O=C(N/N=C1/CCSC1)c1cc(Br)ccc1O,-14.7,1.6,16.4,-3.4,-0.6,i
O=C(/C=C/c1ccccc1)Nc1scc(-c2ccccc2)c1C(=O)O,-24.2,-0.6,17.1,9.9,0.0,+
CCN1C(=O)C(O)(C2COC(C)(C)CC2=O)c2cc(Br)ccc21 (configuration not stated),-9.4,-0.0145,1.0,0.1,-10.3,+
Cc1cc2c(cc(C(=O)OCC(=O)NCc3cccs3)n2C(C)C)o1,-15.5,-0.338,1.8,-0.3,-10.5,+
SMILES,Mdm2 ligase inh,Dynein transport,Hck Nef HTS,zVAD death inh,TNF death inh,Autophagy mod
CCOc1ccccc1NC(=O)NCc1ccco1,-5.7,0.629,14.5,0.3,2.9,x
CCOC(=O)c1nc(N2CCN(C(=O)OCC)CC2)c2c3c(sc2n1)CCCC3,-10.1,0.349,2.8,-0.3,-4.2,+
NC(N)=NC1=NC(=O)C(Cc2ccccc2Cl)S1 (configuration not stated),-11.4,-0.635,4.3,0.4,0.0,x
CCn1cc(C(=O)O)c(=O)c2cc(F)c(N/N=C/c3ccccc3[N+](=O)[O-])cc21,-6.5,0.894,1.5,0.0,-4.3,i
COCCN1C=C(C(=O)OC)C(c2ccc(Cl)cc2)C(C(=O)OC)=C1,0.8,0.164,74.6*,-1.4,-2.1,i
O=C(O)c1cc(-c2c[nH]c3ccccc23)nc2cc3ccccc3cc12,-16.4,-1.21,14.0,1.0,-0.3,x
N#C/C(=C\c1ccc(N2CCOCC2)o1)c1nc2ccccc2[nH]1,-13.4,-0.653,-1.6,2.9,-0.7,u
CC1(C)CC(=O)C(=Cc2cn(-c3ccccc3)nc2-c2ccc(Cl)cc2)C(=O)C1,-17.8,-0.838,-0.3,0.1,-14.4,i
O=C1c2ccccc2C(=O)N1CCc1csc(NNc2nc(CCN3C(=O)c4ccccc4C3=O)cs2)n1,-16.0,-0.453,69.2*,0.7,-3.9,i
CC/C(=N/Nc1cccc(C)c1)c1cnnc(SC)n1,-6.8,-0.135,1.4,4.4,1.8,+
Fc1ccc(/C=N/Nc2ccccn2)cc1,-9.9,-0.647,8.7,73.0,16.8,i
COc1ccccc1C(c1nnnn1Cc1ccccc1)N1CCN(C2CCCC2)CC1 (configuration not stated),-10.2,0.692,14.5,-0.5,0.6,i
CCOC(=O)c1ccc(NC(=S)NCCCN2CCCCC2)cc1,-14.8,-0.129,-1.4,0.4,-2.4,i
CCN1C(=O)/C(=C\N2CCCc3ccccc32)SC1=S,-3.3,-0.718,-0.9,5.4,6.3,i
CCOC(=O)c1ccc2c(c1)N(CC)/C(=C\C=C1/SC(=S)N(CC)C1=O)N2CC,x,-6.03*,6.8,-1.1,-9.3,i
O=[N+]([O-])c1ccc(C2Oc3ccccc3C3CC(c4ccccc4)=NN32)s1 (configuration not stated),-5.5,-1.03,3.4,-0.3,-2.1,+
O=C(NCc1ccccc1)c1cccc(COc2cc(Cl)ccc2Cl)c1,1.7,0.467,-3.3,2.3,2.7,i
CS(=O)(=O)c1nc(-c2ccc(Br)cc2)n[nH]1,-5.6,0.883,9.1,0.9,0.1,i
Cc1ccc2c(c1)c1ncnc(N3CCOCC3)c1n2C,-12.6,-0.213,3.7,0.5,-6.6,i
CS(=O)(=O)N1CCN(c2ccc(NC(=O)c3ccc([N+](=O)[O-])o3)cc2)CC1,-10.3,-1.31,-7.6,1.5,-3.9,i
CCOC(=O)c1cc(-c2ccccc2)n(CC(=O)O)c1C,1.8,0.0221,-6.6,0.6,-0.5,+
